How the values were obtained:
Cannabinoid receptor 1 = Cannabinoid receptor 1 (Rattus norvegicus, UniProt P20272); experiment: Displacement of [3H]CP55940 from rat brain CB1 receptor
Cannabinoid receptor 2 [1] = target: Cannabinoid receptor 2 (Mus musculus, UniProt P47936); experiment: Displacement of [3H]CP55940 from mouse spleen CB2 receptor; type: tissue-based
Cannabinoid receptor 2 [2] = target: Cannabinoid receptor 2 (Homo sapiens, UniProt P34972); experiment: Displacement of [3H]CP55940 from human CB2 receptor expressed in HEK293 cells; type: cell-based
Sequence of Cannabinoid receptor 2 (Homo sapiens, UniProt P34972) (P34972 whole entry): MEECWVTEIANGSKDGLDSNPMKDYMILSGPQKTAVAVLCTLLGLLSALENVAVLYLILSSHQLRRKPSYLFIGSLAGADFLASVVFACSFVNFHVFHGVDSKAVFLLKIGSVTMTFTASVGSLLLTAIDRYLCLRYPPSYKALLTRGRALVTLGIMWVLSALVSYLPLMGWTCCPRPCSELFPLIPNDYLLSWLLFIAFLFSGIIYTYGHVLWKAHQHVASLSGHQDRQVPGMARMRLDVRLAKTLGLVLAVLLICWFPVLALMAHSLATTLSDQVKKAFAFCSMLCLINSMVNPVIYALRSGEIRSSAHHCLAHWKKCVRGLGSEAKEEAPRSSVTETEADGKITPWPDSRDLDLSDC

Rattus norvegicus [3] = experiment: Antinociceptive activity in Sprague-Dawley rat assessed as reduction in heat-induced tail flick latency at 0.1 mg/kg, sc after 120 mins; type: functional; design: scale not given: the % may be the effect or the level left; details: route subcutaneous
Summary of the method: (§1)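 Female Sprague-Dawley rats (200–350 g, n=5-6/group), tested repeatedly with ≥3 days between sessions. Drug given s.c. (1.0 ml/kg) in 20% ethanol/20% alkamuls/60% saline diluted with saline; morphine in saline. Lamp set for 2–3 sec baseline, 6.0 sec cut-off; two baselines at 10 min intervals; latency read at 30, 60, 120, 180, 360 min. Expressed as %MPE.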

Rattus norvegicus [4] = species on record: Rattus norvegicus; experiment: Antinociceptive activity in Sprague-Dawley rat assessed as reduction in heat-induced tail flick latency; type: functional; design: scale not given: the % may be the effect or the level left; summary of the method: as §1
Rattus norvegicus [5] = experiment: Antinociceptive activity in sc dosed Sprague-Dawley rat assessed as thermal-stimulus induced tail flick latency after 120 mins; type: functional; details: 2 h; summary of the method: as §1

Sequence of Cannabinoid receptor 1 (P20272 whole entry): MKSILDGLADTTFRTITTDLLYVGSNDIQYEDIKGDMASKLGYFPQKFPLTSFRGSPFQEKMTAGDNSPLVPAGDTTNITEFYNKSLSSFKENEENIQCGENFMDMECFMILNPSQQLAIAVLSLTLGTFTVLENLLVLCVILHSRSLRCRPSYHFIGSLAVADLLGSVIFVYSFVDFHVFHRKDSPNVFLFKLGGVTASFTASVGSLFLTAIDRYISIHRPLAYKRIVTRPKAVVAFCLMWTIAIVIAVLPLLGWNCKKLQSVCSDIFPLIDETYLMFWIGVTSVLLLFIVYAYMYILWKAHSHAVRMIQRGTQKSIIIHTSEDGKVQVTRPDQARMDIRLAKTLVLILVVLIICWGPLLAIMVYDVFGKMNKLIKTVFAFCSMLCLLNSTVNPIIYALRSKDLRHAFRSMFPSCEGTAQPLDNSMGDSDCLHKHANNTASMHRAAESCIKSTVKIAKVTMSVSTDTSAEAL
Sequence of Cannabinoid receptor 2 (Mus musculus, UniProt P47936) (P47936 whole entry): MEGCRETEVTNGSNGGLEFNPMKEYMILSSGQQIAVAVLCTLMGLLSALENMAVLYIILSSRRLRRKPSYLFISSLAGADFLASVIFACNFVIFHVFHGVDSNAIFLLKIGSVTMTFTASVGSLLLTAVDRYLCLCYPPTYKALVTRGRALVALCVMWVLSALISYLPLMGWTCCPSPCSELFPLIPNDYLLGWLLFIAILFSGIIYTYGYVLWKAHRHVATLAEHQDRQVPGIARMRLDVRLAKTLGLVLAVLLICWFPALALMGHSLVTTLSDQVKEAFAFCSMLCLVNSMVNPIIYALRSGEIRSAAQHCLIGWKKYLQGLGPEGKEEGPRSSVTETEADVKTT

| Structure (SMILES) | Ki (Cannabinoid receptor 1) | Ki (Cannabinoid receptor 2 [1]) | Ki (Cannabinoid receptor 2 [2]) | Activity (Rattus norvegicus [3]) | Activity (Rattus norvegicus [4]) | ED50 (Rattus norvegicus [5]) |
| --- | --- | --- | --- | --- | --- | --- |
| CCCCCc1cc(O)c2c(c1)OC(C)(C)[C@@H]1CCC(=O)C[C@@H]21 | 333 nM | 265 nM |  |  |  |  |
| CCCCCCC1(c2cc(O)c3c(c2)OC(C)(C)[C@@H]2CCC(=O)C[C@@H]32)CCCC1 | 1.76 nM | 0.97 nM | 3.34 nM |  |  |  |
| Cc1c(C(=O)NN2CCCCC2)nn(-c2ccc(Cl)cc2Cl)c1-c1ccc(Cl)cc1 [RIMONABANT] |  |  |  | 85.4% | 48% |  |
| CC1(C)Oc2cc(C3(CCCCCBr)CCC3)cc(O)c2[C@@H]2C[C@H](O)CC[C@H]21 | 1.37 nM |  |  |  |  |  |
| CCCC/C=C\C1(c2cc(O)c3c(c2)OC(C)(C)[C@@H]2CCC(=O)C[C@@H]32)CCC1 | 1.13 nM | 12 nM | 15.1 nM |  |  |  |
| CC1(C)Oc2cc(C3(CCCCC#N)CCCC3)cc(O)c2[C@@H]2CC(=O)CC[C@H]21 | 3.14 nM | 2.78 nM |  |  |  |  |
| CCCCCCC1(c2cc(O)c3c(c2)OC(C)(C)[C@@H]2CC[C@@H](O)C[C@@H]32)CCC1 | 0.16 nM | 4.21 nM | 5.13 nM |  |  | 0.026 mg/kg |
| CCCCCCC1(c2cc(O)c3c(c2)OC(C)(C)[C@@H]2CCC(=O)C[C@@H]32)CCC1 | 0.84 nM | 13.7 nM | 11.9 nM |  |  |  |
| CCCC/C=C\C1(c2cc(O)c3c(c2)OC(C)(C)[C@@H]2CCC(=O)C[C@@H]32)CCCC1 | 1.23 nM | 5.25 nM | 7.02 nM |  |  |  |
| CC1(C)Oc2cc(C3(CCCCCBr)CCC3)cc(O)c2[C@@H]2C[C@@H](O)CC[C@H]21 | 1.5 nM |  |  |  |  |  |
| CC1(C)Oc2cc(C3(CCCCBr)CCCC3)cc(O)c2[C@@H]2CC(=O)CC[C@H]21 | 13.1 nM | 13.9 nM |  |  |  |  |
| CC1(C)Oc2cc(C3(CCCCCBr)CCCC3)cc(O)c2[C@@H]2CC(=O)CC[C@H]21 | 1.03 nM | 2.59 nM | 1.32 nM |  |  |  |
| CCCCCCC1(c2cc(O)c3c(c2)OC(C)(C)[C@@H]2CCC(=O)C[C@@H]32)SCCS1 | 6.57 nM | 42.3 nM | 32.6 nM |  |  |  |
| CC1(C)Oc2cc(C3(CCCCCBr)CCC3)cc(O)c2[C@@H]2CC(=O)CC[C@H]21 | 2.33 nM | 7.56 nM | 5.88 nM |  |  |  |
| CC1(C)Oc2cc(C3(CCCCCCBr)CCCC3)cc(O)c2[C@@H]2CC(=O)CC[C@H]21 | 4.96 nM | 1.6 nM | 3.02 nM |  |  |  |
| CCCCCCC(C)(C)c1cc(O)c2c(c1)OC(C)(C)[C@@H]1CCC(=O)C[C@@H]21 [NABILONE] | 2.2 nM | 1.8 nM |  |  |  |  |
